Assay results published in ChEMBL document CHEMBL3862016 (Bioorg Med Chem Lett, 2016).
Activity calls are given as the source filed them. The rule behind the calls is not given here.

Assays:
Histone deacetylase 3 = Histone deacetylase 3 (Homo sapiens, UniProt O15379); test: Inhibition of HDAC3 (unknown origin) assessed as inhibition of fluorogenic peptide deacetylation
Histone deacetylase 1 = Histone deacetylase 1 (Homo sapiens, UniProt Q13547); test: Inhibition of HDAC1 (unknown origin) assessed as inhibition of fluorogenic peptide deacetylation
Chain of Histone deacetylase 1 (Q13547 whole entry): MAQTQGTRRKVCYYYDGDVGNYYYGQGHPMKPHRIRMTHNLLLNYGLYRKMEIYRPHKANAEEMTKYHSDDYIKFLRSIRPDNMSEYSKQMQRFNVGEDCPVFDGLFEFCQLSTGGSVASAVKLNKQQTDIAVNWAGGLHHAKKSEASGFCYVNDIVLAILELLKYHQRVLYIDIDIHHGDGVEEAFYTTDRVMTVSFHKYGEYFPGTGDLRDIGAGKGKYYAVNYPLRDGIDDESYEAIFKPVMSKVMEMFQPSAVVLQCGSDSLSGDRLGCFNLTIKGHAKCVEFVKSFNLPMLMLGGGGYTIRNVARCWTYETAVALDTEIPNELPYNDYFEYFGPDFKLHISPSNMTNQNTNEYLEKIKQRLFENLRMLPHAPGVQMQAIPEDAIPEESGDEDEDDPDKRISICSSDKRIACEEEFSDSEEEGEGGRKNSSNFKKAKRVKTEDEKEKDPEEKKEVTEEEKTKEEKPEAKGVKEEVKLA

Histone deacetylase 2 = Histone deacetylase 2 (Homo sapiens, UniProt Q92769); test: Inhibition of HDAC2 (unknown origin) assessed as inhibition of fluorogenic peptide deacetylation
Chain of Histone deacetylase 2 (Q92769 whole entry): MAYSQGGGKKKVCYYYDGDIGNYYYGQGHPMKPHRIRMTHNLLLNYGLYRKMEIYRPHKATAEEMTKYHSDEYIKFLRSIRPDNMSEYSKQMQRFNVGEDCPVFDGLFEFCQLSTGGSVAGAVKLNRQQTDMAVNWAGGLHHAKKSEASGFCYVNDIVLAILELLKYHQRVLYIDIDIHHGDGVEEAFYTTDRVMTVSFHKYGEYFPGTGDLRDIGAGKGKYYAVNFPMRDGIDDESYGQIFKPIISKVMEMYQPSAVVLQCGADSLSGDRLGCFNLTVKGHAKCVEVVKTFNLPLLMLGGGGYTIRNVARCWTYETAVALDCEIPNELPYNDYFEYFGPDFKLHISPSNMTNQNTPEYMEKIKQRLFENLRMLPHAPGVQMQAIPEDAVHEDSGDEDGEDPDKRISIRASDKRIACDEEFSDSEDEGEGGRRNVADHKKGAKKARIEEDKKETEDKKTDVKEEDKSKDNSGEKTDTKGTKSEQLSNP

[1] = biological target: T1, Protein deacetylase HDAC6 (Homo sapiens, UniProt Q9UBN7); test: Inhibition of HDAC6 (unknown origin) assessed as inhibition of fluorogenic peptide deacetylation
T1 sequence (Q9UBN7 whole entry): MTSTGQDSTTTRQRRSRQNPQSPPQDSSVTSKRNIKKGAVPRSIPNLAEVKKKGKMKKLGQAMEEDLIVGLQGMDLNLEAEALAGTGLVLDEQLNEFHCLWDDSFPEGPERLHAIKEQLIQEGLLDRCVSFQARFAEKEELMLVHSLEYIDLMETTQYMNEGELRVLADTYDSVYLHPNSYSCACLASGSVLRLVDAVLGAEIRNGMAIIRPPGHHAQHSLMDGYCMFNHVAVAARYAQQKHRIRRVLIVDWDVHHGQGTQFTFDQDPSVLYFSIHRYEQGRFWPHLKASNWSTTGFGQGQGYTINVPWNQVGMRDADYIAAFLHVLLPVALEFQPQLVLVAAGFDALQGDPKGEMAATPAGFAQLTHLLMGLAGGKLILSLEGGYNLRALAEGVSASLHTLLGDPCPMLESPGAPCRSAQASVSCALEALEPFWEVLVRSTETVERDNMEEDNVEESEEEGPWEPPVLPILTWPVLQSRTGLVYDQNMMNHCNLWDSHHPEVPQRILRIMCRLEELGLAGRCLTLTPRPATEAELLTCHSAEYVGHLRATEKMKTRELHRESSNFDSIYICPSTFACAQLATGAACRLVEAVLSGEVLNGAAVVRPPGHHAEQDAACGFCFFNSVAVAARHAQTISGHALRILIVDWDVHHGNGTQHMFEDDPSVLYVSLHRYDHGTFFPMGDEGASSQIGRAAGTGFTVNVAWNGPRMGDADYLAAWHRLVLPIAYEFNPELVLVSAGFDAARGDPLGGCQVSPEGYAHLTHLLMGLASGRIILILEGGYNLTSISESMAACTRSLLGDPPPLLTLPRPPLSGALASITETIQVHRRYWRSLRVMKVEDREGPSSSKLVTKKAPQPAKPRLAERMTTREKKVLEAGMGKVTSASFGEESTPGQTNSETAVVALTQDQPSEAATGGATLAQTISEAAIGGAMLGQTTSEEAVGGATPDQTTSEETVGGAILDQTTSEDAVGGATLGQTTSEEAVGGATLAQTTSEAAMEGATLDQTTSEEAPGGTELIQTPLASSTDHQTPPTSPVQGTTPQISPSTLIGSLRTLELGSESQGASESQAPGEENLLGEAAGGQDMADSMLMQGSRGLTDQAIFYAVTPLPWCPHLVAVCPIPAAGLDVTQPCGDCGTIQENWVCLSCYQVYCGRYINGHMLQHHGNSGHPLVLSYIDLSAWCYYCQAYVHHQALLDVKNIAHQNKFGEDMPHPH

Androgen receptor = biological target: T2, Androgen receptor (Homo sapiens, UniProt P10275); test: Displacement of [3H]mibolerone from androgen receptor (unknown origin) in membranes after 24 hrs by HAP adsorption assay
T2 sequence (P10275 whole entry): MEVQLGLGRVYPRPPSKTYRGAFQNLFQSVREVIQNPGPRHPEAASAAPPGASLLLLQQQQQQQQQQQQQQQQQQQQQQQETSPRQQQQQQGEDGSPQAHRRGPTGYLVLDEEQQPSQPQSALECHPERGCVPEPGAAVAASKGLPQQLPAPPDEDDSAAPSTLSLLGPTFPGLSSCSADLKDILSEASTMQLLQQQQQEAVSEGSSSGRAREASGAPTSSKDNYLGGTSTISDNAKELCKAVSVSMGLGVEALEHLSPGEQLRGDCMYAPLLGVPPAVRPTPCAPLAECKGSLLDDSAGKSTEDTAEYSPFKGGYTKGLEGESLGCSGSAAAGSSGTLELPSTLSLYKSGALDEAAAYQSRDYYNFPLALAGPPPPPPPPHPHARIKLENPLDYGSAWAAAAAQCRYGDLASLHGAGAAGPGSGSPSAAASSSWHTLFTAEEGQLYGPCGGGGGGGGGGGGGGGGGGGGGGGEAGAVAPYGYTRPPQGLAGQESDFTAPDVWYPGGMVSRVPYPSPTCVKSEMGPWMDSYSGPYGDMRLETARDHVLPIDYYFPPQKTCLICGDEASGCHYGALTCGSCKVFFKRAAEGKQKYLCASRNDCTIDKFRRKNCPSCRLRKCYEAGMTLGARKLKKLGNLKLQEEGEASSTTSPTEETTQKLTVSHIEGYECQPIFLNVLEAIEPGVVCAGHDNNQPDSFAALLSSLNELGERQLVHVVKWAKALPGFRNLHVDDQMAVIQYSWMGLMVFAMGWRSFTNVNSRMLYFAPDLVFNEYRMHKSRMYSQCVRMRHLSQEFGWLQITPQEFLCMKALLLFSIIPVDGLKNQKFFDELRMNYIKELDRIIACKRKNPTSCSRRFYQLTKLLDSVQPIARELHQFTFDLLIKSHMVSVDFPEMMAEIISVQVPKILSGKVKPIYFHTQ

[2] = Terminal half life in mouse at 10 mg/kg, ip by HPLC-MS analysis; format: ADME, organism-based; settings: in vivo, read-out: beta t1/2 (converted)
Outline: (§1)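 Mice dosed iv at 2 mg/kg, or ip or sc at 10 mg/kg. Plasma concentration–time profiles were obtained by sparse sampling with N = 3 per time-point. Parameters (Cmax, Tmax, AUClast, terminal t1/2, CL, Vz, bioavailability) were derived by noncompartmental analysis.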

[3] = Tmax in mouse at 10 mg/kg, sc by HPLC-MS analysis; format: ADME, organism-based; settings: in vivo; outline: as §1
[4] = Metabolic stability in mouse liver microsomes assessed as compound remaining at 1 uM measured after 30 mins in presence of NADPH by LC-MS/MS analysis; format: ADME; settings: read-out: Stability
[5] = Bioavailability in mouse at 10 mg/kg, sc by HPLC-MS analysis; format: ADME, organism-based; settings: in vivo; outline: as §1
[6] = AUClast in mouse at 10 mg/kg, ip by HPLC-MS analysis; format: ADME, organism-based; parameters: dose 10 mg/kg, time 0 - last, route intraperitoneal; settings: in vivo; outline: as §1
[7] = AUClast in mouse at 10 mg/kg, sc by HPLC-MS analysis; format: ADME, organism-based; parameters: dose 10 mg/kg, time 0 - last, route subcutaneous; settings: in vivo; outline: as §1
[8] = Cmax in mouse at 10 mg/kg, sc by HPLC-MS analysis; format: ADME, organism-based; parameters: dose 10 mg/kg, route subcutaneous; settings: in vivo; outline: as §1
[9] = Tmax in mouse at 2 mg/kg, iv by HPLC-MS analysis; format: ADME, organism-based; settings: in vivo; outline: as §1
[10] = Apparent volume of distribution in mouse at 2 mg/kg, iv by HPLC-MS analysis; format: ADME, organism-based; settings: in vivo, read-out: Vz; outline: as §1
[11] = Cmax in mouse at 10 mg/kg, ip by HPLC-MS analysis; format: ADME, organism-based; parameters: dose 10 mg/kg, route intraperitoneal; settings: in vivo; outline: as §1
[12] = Terminal half life in mouse at 2 mg/kg, iv by HPLC-MS analysis; format: ADME, organism-based; settings: in vivo, read-out: beta t1/2 (converted); outline: as §1
[13] = Cmax in mouse at 2 mg/kg, iv by HPLC-MS analysis; format: ADME, organism-based; parameters: dose 2 mg/kg, route intravenous; settings: in vivo; outline: as §1
UGT [14] = test: Metabolic stability in mouse liver microsomes assessed as UGT-mediated glucuronidation of compound by measuring parent compound remaining at 5 uM after 30 mins in presence of UDPGA by LC-MS/MS analysis; format: ADME; settings: read-out: Stability
[15] = Terminal half life in mouse at 10 mg/kg, sc by HPLC-MS analysis; format: ADME, organism-based; settings: in vivo, read-out: beta t1/2 (converted); outline: as §1
[16] = AUClast in mouse at 2 mg/kg, iv by HPLC-MS analysis; format: ADME, organism-based; parameters: dose 2 mg/kg, route intravenous, time 0 - last; settings: in vivo; outline: as §1
[17] = Tmax in mouse at 10 mg/kg, ip by HPLC-MS analysis; format: ADME, organism-based; settings: in vivo; outline: as §1
[18] = Bioavailability in mouse at 10 mg/kg, ip by HPLC-MS analysis; format: ADME, organism-based; settings: in vivo; outline: as §1
[19] = Metabolic stability in human liver microsomes assessed as compound remaining at 1 uM measured after 30 mins in presence of NADPH by LC-MS/MS analysis; format: ADME; settings: read-out: Stability
[20] = Clearance in mouse at 2 mg/kg, iv by HPLC-MS analysis; format: ADME, organism-based; settings: in vivo; outline: as §1
UGT [21] = test: Metabolic stability in human liver microsomes assessed as UGT-mediated glucuronidation of compound by measuring parent compound remaining at 5 uM after 30 mins in presence of UDPGA by LC-MS/MS analysis; format: ADME; settings: read-out: Stability
[22] = biological target: T3, Androgen receptor (Homo sapiens) (UniProt P10275); test: Antagonist activity at AR in human LNCAP cells assessed as suppression of DHT-induced AR protein level measured after 24 hrs relative to control; format: cell-based
T3 sequence (whole entry): T2 sequence (P10275 whole entry)
Outline: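 LNCaP cells were stimulated with 10 nM DHT and co-treated with test agent for 24 h. Whole-cell extracts were resolved on an acrylamide gel and immunoblotted for AR and acetylated tubulin, with actin as the loading control. AR protein level was normalized to actin and compared with vehicle-treated cells.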

Chain of Histone deacetylase 3 (O15379 whole entry): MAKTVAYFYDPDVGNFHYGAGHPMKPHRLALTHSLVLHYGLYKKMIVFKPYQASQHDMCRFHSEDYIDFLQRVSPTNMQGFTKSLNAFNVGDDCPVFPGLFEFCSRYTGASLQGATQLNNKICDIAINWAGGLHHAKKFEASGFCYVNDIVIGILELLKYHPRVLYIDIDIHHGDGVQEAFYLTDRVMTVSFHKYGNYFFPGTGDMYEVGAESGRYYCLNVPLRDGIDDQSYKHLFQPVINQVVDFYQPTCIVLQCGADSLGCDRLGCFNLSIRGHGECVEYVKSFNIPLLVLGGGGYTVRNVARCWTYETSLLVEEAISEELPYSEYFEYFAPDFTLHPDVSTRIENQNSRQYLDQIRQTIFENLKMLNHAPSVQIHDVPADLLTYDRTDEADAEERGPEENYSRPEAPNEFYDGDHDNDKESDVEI

SMILES | IC50 (Histone deacetylase 3) [µM] | IC50 (Histone deacetylase 1) [µM] | IC50 (Histone deacetylase 2) [µM] | IC50 [1] [µM] | IC50 (Androgen receptor) [µM] | further results
CC1(C)C(=O)N(c2ccc(C#N)c(C(F)(F)F)c2)C(=S)N1c1ccc(/C=C/C(=O)Nc2ccccc2N)c(F)c1 | 20.2 | > 100 | > 100 | 60 | 0.23 | 
CC1(C)C(=O)N(c2ccc(C#N)c(C(F)(F)F)c2)C(=S)N1c1ccc(C(=O)NCCOCCC(=O)NO)c(F)c1 | 49.2 | 58.1 | 86.5 | 0.495 | 0.078 | 
CC1(C)C(=O)N(c2ccc(C#N)c(C(F)(F)F)c2)C(=S)N1c1ccc(C(=O)OCCCCCC(=O)NO)c(F)c1 | 2 | 3.15 | 1.1 | 0.002 | 0.043 | 
CC1(C)C(=O)N(c2ccc(C#N)c(C(F)(F)F)c2)C(=S)N1c1ccc(C(=O)NCCCCCC(=O)NO)c(F)c1 | 1.83 | 2.89 | 2.25 | 0.036 | < 0.03 | half-life [2]: 660 min; Tmax [3]: 30 min; remaining at 0.5 h, 1 µM [4]: 21.9%; bioavailability [5]: 100%; AUC(0-t) [6]: 846 nM·h; AUC(0-t) [7]: 1030 nM·h; Cmax [8]: 0.269 µM; Tmax [9]: 4.98 min; Vd [10]: 10.3 L/kg; Cmax [11]: 0.419 µM; half-life [12]: 25.6 min; Cmax [13]: 0.706 µM; remaining at 0.5 h, 5 µM (UGT [14]): 46.1%; half-life [15]: 205 min; AUC(0-t) [16]: 206 nM·h; Tmax [17]: 60 min; bioavailability [18]: 82.1%; remaining at 0.5 h, 1 µM [19]: 29.1%; clearance [20]: 16.7 L/h/kg; remaining at 0.5 h, 5 µM (UGT [21]): 97.6%
CC1(C)C(=O)N(c2ccc(C#N)c(C(F)(F)F)c2)C(=S)N1c1ccc(C(=O)NCCCn2cccc(O)c2=O)c(F)c1 | > 100 | > 100 | > 100 | 14 | 0.56 | 
CC1(C)C(=O)N(c2ccc(C#N)c(C(F)(F)F)c2)C(=S)N1c1ccc(Cn2ccc3cc(/C=C/C(=O)NO)ccc32)c(F)c1 | > 100 | > 100 | > 100 | 2.03 | < 0.03 | 
CN1CCc2c(c3ccccc3n2Cc2ccc(C(=O)NO)cc2)C1 |  |  |  |  |  | inhibition [22]: Active
CC1(C)C(=O)N(c2ccc(C#N)c(C(F)(F)F)c2)C(=S)N1c1ccc(C(=O)NCCCCCCc2ccc(C(=O)C(F)(F)F)s2)c(F)c1 | > 10 | > 10 | > 10 | > 10 | 0.068 | 
CC1(C)C(=O)N(c2ccc(C#N)c(C(F)(F)F)c2)C(=S)N1c1ccc(C(=O)Nc2ccccc2N)c(F)c1 | 5.4 | 6.19 | 14.1 | 47.3 | 0.33 | 
CC1(C)C(=O)N(c2ccc(C#N)c(C(F)(F)F)c2)C(=S)N1c1ccc(C(=O)NCCCNS(N)(=O)=O)c(F)c1 | > 100 | > 100 | > 100 | > 100 | 0.35 | 

Further lines, with some results ahead:

IC50 (Histone deacetylase 3) [µM] | IC50 (Histone deacetylase 1) [µM] | IC50 (Histone deacetylase 2) [µM] | IC50 [1] [µM] | IC50 (Androgen receptor) [µM] | SMILES | further results
0.28 | > 10 | 3.37 | > 10 | < 0.03 | CC1(C)C(=O)N(c2ccc(C#N)c(C(F)(F)F)c2)C(=S)N1c1ccc(C(=O)NCCCCCCC(=O)Nc2ccccc2N)c(F)c1 | 
> 100 | > 100 | > 100 | 1.12 | 0.11 | CC1(C)C(=O)N(c2ccc(C#N)c(C(F)(F)F)c2)C(=S)N1c1ccc(C(=O)NCCCCCCNS(N)(=O)=O)c(F)c1 | 
> 100 | > 100 | > 100 | > 100 | 0.25 | CC1(C)C(=O)N(c2ccc(C#N)c(C(F)(F)F)c2)C(=S)N1c1ccc(C(=O)NCCCCCCn2cccc(O)c2=O)c(F)c1 | 
> 10 | > 10 | 3.33 | > 10 | < 0.03 | CC1(C)C(=O)N(c2ccc(C#N)c(C(F)(F)F)c2)C(=S)N1c1ccc(C(=O)NCCCCCCn2cccc(O)c2=S)c(F)c1 | 
